From ChEMBL document CHEMBL1132285, “The presence of substituents on the aryl moiety of the aryl phosphoramidate derivative of d4T enhances anti-HIV efficacy in cell culture: A structure-activity relationship” (J Med Chem, 1999) come the findings set out here.

The test system of test [1] is CCRF-CEM. Description: In vitro effective compound concentration required to protect CEM/TK cells against the cytopathogenicity of HIV-2. Particulars: Homo sapiens.
The test system of test [2] is CCRF-CEM. Description: In vitro effective compound concentration required to protect CEM/O cells against the cytopathogenicity of HIV-1. Format: functional, cell-based. The conditions noted are these: Homo sapiens. In short, it runs like this: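 CEM/0 cells at 250 000 cells/mL were infected with HIV-1 (~20 CCID50/mL) or HIV-2 strain ROD (~100 CCID50/mL), then mixed 1:1 with compound dilutions. After 4 days at 37 °C, giant cell formation was scored. EC50 is the concentration inhibiting HIV-induced giant cell formation by 50%. Values are means of 2–4 independent experiments.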

As to `Cc1cn([C@H]2C=C[C@@H](CO)O2)c(=O)[nH]c1=O` [STAVUDINE], the EC50 turned out to be 33 µM in the test with CCRF-CEM [1] and 0.651 µM in the test with CCRF-CEM [2].
